Screens from PubChem.
Shown are actives, neighbours in structure and some others; about 4% of the full set was active somewhere.
Hsp70 activator = switches on Hsp70 transcription; activation, % at 10 µM; HeLa Hsp70 promoter luciferase reporter, luminescence; scaled: vehicle 0, proteasome-inhibitor control 100%; AID 1203; 200,000 compounds, 0.04% hits;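 active = activation above the mean across all tested compounds plus 3 SD, cutoff set per campaign, cut at about 5.5% in these data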
CHOP inhibitor = CHOP inhibition in unfolded protein response; 220,000 compounds, 3.8% hits; inhibition, % at 10 µM; AID 2732; CHO-K1 CHOP-promoter luciferase, tunicamycin-induced, 15-18 h;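 active = compounds that reduced the stress-induced luciferase reporter signal by more than about 70% of percent inhibition, limit read from the data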
S1P3 antag = blocks the human S1P3 receptor; AID 485; Q99500; inhibition, % at 4.98 µM; CHO S1P3 NFAT-BLA reporter, FRET fluorescence, antagonist mode; 170,000 compounds, 0.27% hits;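 active = inhibition above the plate cutoff, the mean inhibition of test wells on that plate plus 3 SD, cut at about 28% in these data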;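 also: cells challenged with S1P at its EC80 of 0.8 µM; blue over green emission ratio from cleaved BLA substrate after 4 h stimulation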
Target sequence (Q99500 whole entry, looked up): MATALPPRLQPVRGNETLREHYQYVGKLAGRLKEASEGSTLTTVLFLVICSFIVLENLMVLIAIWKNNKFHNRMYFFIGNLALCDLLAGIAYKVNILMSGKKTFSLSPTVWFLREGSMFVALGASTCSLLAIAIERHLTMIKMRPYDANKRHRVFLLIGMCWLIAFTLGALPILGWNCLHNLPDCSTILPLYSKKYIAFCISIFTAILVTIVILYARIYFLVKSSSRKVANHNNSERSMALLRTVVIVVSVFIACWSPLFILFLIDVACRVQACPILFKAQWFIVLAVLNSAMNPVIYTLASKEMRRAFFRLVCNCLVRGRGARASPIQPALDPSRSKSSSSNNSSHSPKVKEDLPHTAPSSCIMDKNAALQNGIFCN
MDM2 E3 inh = blocks human Mdm2 ubiquitin ligase activity; signal enhancement, % at 5 µM; cell-based MDM2 ubiquitination luciferase reporter, 2 h; 0 = plate control, 100 = twice control, blank-subtracted; 210,000 compounds, 0.11% hits; AID 1230;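 active = signal enhancement of 30% or more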;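 also: luminescence tracks abundance of the self-degrading MDM2-luciferase fusion protein; higher signal means inhibition of MDM2 E3 ligase activity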
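Test system: stable mammalian line carrying autodegrading MDM2–luciferase fusion reporter; quantity: 2000 cells in each well; times: 4 h cell settling then 2 h compound exposure, 37 °C; detection: luminescence with SteadyLite reagent, 15 min at room temperature; evaluation: percent signal gain over controls, blank-subtracted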
Of the large screens only hits and unclear results are named; the others gave an inactive call.

Cc1cccc(CSCCNC(=O)COc2ccc(Cl)cc2)c1	CHOP inhibitor 87
O=C(Nc1ccc(Br)cc1)c1cccn1-c1ncc(C(F)(F)F)cc1Cl	CHOP inhibitor 95 (no result: S1P3 antag)
C=C1CCN([C@@H](C)C(=O)NCCCCCC)S(=O)(=O)c2ccccc21	none (no result: Hsp70 activator, S1P3 antag)
COc1ccc(CCNC(=O)c2cc(-c3cc(Cl)cc(Cl)c3)oc2C)cc1	CHOP inhibitor 70 (no result: S1P3 antag)
CC(=O)Nc1ccc(S(=O)(=O)Nc2nc3ccc(C)cc3s2)cc1	none (no result: S1P3 antag)
C/C(=N\O)C(C)NC(=O)c1ccccc1 (configuration not stated)	none
COc1ccc(/C=N/NC(=O)CCCOc2ccc(Cl)cc2Cl)cc1	CHOP inhibitor 84.5
Cc1cc(/C=N/NC(=O)C(=O)NCc2ccccn2)c(C)n1-c1ccccc1	none
O=c1oc2cc(Br)ccc2n1CSC1=NCCS1	CHOP inhibitor 70.6
Cc1cccc(C)c1OCc1nnc(NC(=O)CSc2ccc(Cl)cc2)s1	CHOP inhibitor 82.9
CCCn1cnc2c(c1=O)c1nc3ccccc3nc1n2CCC1=CCCCC1	CHOP inhibitor 84
COc1ccc(CCNC(=O)c2cc(-c3cc(C)ccc3O)n[nH]2)cc1OC	none (no result: S1P3 antag, MDM2 E3 inh)
CCN(C(=O)COC(=O)c1ccccc1NC(=O)c1ccco1)C1CCS(=O)(=O)C1 (configuration not stated)	none
O=C(CSc1nc2ccccc2[nH]1)Nc1nc(-c2ccc(Br)cc2)cs1	CHOP inhibitor 77
C/C(=N\NC(=O)c1n[nH]c2c1CCC2)c1cccs1	CHOP inhibitor 85.7 (no result: Hsp70 activator)
COc1ccc(C(C(=O)Nc2ccc(C(C)C)cc2)N(C)C(=O)c2ccc(=O)[nH]c2)cc1 (configuration not stated)	none
Cc1cc(C)nc(N2CCC(C(=O)N3CCN(c4cc(Cl)ccc4C)CC3)CC2)n1	none
Cc1ccc(C2CC(C(F)F)n3ncc(C(=O)Nc4cnn(Cc5ccccc5C)c4)c3N2)cc1 (configuration not stated)	CHOP inhibitor 73
COc1ccc(Nc2ccc([N+](=O)[O-])cc2[N+](=O)[O-])cc1	none
CCSC(=O)NC12CC3CC(CC(C3)C1)C2	none (no result: S1P3 antag)
Cc1cccc(N=Nc2ccc(O)c3ncccc23)c1	CHOP inhibitor 105
Cc1cc2c3c(c1)C(C)CC(C)(C)N3C(=O)C2=O (configuration not stated)	none
COc1ccc(-c2nn(CCC(=O)O)cc2/C=N/NC(N)=S)cc1	none (no result: Hsp70 activator)
CN1CCN(CC(=O)NC23CC4CC(CC(C4)C2)C3)CC1	none (no result: Hsp70 activator, MDM2 E3 inh)
Cc1cc(C(F)(F)F)cc(NNC(=O)NC(=O)c2c(F)cccc2Cl)n1	none (no result: Hsp70 activator)
CCN(C(=O)COC(=O)c1ccccc1Nc1cccc(C)c1C)C1CCS(=O)(=O)C1 (configuration not stated)	CHOP inhibitor 70.4 (no result: S1P3 antag)
Cc1cccc(Nc2nc(N)nc(CN3CCN(c4ccccc4F)CC3)n2)c1	none (no result: CHOP inhibitor, MDM2 E3 inh)
NC(=O)c1cccn1-c1ncc(C(F)(F)F)cc1Cl	none
O=C(NC(=S)Nc1cc(-c2nc3ccccc3[nH]2)ccc1Cl)c1ccc2c(c1)OCO2	CHOP inhibitor 94
Cc1ccccc1C(C(=O)NCc1ccco1)N(CC1CCCO1)C(=O)Cn1nnc2ccccc21 (configuration not stated)	none
CCn1ccnc1C(O)c1ccccc1OC (configuration not stated)	none (no result: S1P3 antag)
C(=C\c1ccco1)/C1=NN(c2ccccc2)C(c2ccco2)C1 (configuration not stated)	CHOP inhibitor 74
O=C(CCl)Nc1cccc(S(=O)(=O)N2CCCCCC2)c1	CHOP inhibitor 92.9
O=C(COc1ncnc2ccccc12)NCCCN1CCCC1=O	none
Cc1ccc(Cn2ncc3c(N4CCN(Cc5ccc(Cl)cc5)CC4)ncnc32)cc1	CHOP inhibitor 79 (no result: S1P3 antag)
CN(C(=O)c1ccccc1)c1nc2ccccc2s1	CHOP inhibitor 72
Cc1c(NC(=O)c2ccc(-c3ccccc3)cc2)cccc1C(=O)O	none (no result: Hsp70 activator)
c1ccc(C2CC(c3ccccc3)n3ncnc3N2)cc1 (configuration not stated)	none
NC(=O)c1ccc2c(=O)n3c(-c4cccs4)csc3nc2c1	none (no result: Hsp70 activator, S1P3 antag)
CC(C)(C)c1ccc(S(=O)(=O)N(CCCN2CCOCC2)Cc2cccs2)cc1	none
O=C(Cn1nnc(-c2ccc(Cl)cc2)n1)NCC1CCCCC1	CHOP inhibitor 90
Cc1ccc(C)c(NC(=O)c2ccccc2O)c1	CHOP inhibitor 77
CC1(C)OC(=O)C(=Cc2ccc(-c3ccc(S(N)(=O)=O)cc3)o2)C(=O)O1	CHOP inhibitor 100
CC(=O)c1ccc(NC(=S)NC(C)c2ccc(Cl)cc2Cl)cc1 (configuration not stated)	CHOP inhibitor 73
Cc1cc(C)cc(-n2c3nc4ccccc4nc3c3c(=O)n(Cc4ccco4)cnc32)c1	CHOP inhibitor 103 (no result: S1P3 antag)
O=C(Nc1sc2c(c1C(=O)O)CCC2)c1cccs1	none
COc1ccc(OCC(O)CN(CCO)CC(O)Cn2ccc3ccccc32)cc1 (configuration not stated)	none
O=C(CCCOc1ccc(Cl)cc1Cl)N/N=C/c1ccc(Cl)cc1	none
O=C(N/N=C/c1ccc(O)cc1)c1[nH]c2ccc(Br)cc2c1-c1ccccc1	none (no result: MDM2 E3 inh)
CCOC(=O)/C(N=Nc1c(Br)cc(Br)cc1Br)=C(\C)O	CHOP inhibitor 85 (no result: S1P3 antag)
CC1CCc2nc(N)c(C#N)c(-c3cccn3C)c2C1 (configuration not stated)	CHOP inhibitor 71
Cc1ccc(N2CCN(c3ccc(C)cc3)C2c2ccncc2)cc1	CHOP inhibitor 77
Cc1ccc(-c2cc(C(F)F)nc(NCc3cccs3)n2)cc1	CHOP inhibitor 91
Cc1onc(-c2ccccc2Cl)c1C(=O)Nc1nnc(-c2ccc(Cl)cc2Cl)s1	CHOP inhibitor 78 (no result: S1P3 antag)
CCOc1nsc(OCC)n1	none (no result: Hsp70 activator)
CCN(CC)c1ccc(N/C(N)=N/c2nc(C(F)(F)F)cc(=O)[nH]2)cc1	CHOP inhibitor 72.6
O=c1c2c3nc4ccccc4nc3n(/N=C/c3ccco3)c2ncn1CCC1=CCCCC1	none (no result: Hsp70 activator, CHOP inhibitor, MDM2 E3 inh)
O=C(O)CCC(=O)Nc1nc2ccccc2s1	CHOP inhibitor 72 (no result: S1P3 antag)
CCn1c(SCC(=O)N2CCc3ccccc32)nnc1-c1ccco1	none (no result: S1P3 antag)
Cc1cccc(Oc2cc([N+](=O)[O-])cc3c2C(=O)Nc2ccccc2O3)c1	CHOP inhibitor 92
CN(C(=O)CSc1nc(-c2ccccc2)cn1N)C(c1ccccc1)c1ccccc1	none (no result: S1P3 antag)
COc1ccc(C2NC(c3ccc(OC)cc3)C(c3ccccc3)C(=O)C2c2ccccc2)cc1 (configuration not stated)	none
CN1CCN(NC(=O)c2ccc(COc3ccccc3Br)o2)CC1	none
COc1ccc(O)c(/C=N/NC(=O)c2ccc(CSc3nc(C)cc(C)n3)cc2)c1	CHOP inhibitor 71
COc1cc(NC(=O)NCCN2CCN(c3ccc(Cl)cc3)CC2)ccc1C	CHOP inhibitor 84
O=S(=O)(c1ccc2c(c1)OCCO2)N1CCC(n2nnc3cc(C(F)(F)F)ccc32)CC1	CHOP inhibitor 70
